Measured values from different studies.
Compare with care: the assays were run in different laboratories.
HDAC2: Histone deacetylase 2 (HDAC2, Homo sapiens, UniProt Q92769)
HTR2A: 5-hydroxytryptamine receptor 2A (HTR2A, Homo sapiens, UniProt P28223)
ADORA2A: Adenosine receptor A2a (ADORA2A, Homo sapiens, UniProt P29274)

`O=C(NO)c1cncc(OS(=O)(=O)Oc2ccc(C(F)(F)F)cc2)c1` gave a Ki of 1.31 µM (HDAC2; enzyme activity, inhibitor, fluorescence).
`Cc1[nH]c2ccccc2c1SCCNC(=O)C1NCCC1C1CC1` (stereo not drawn) has an IC50 of 31.7 µM (HTR2A; calcium signal, antagonist).
For `O=C(/C=C/c1cccc(OS(=O)(=O)Oc2ccc(C(F)(F)F)cc2)c1)NO`, the Ki was 0.105 µM (HDAC2; enzyme activity, inhibitor, fluorescence).
`N#C[C@@]12C[C@@H]1[C@@H](n1cnc3c(NCc4cccc(Cl)c4)nc(I)nc31)[C@H](O)[C@@H]2O` has a Ki of 4.9 µM (HTR2A; ligand displacement, radioligand).
With `CN(C)c1ncnc2c1ncn2[C@@H]1O[C@H](CO)[C@@H](O)[C@H]1O` the EC50 was 3.2 µM (ADORA2A; G protein activation, agonist).
`N#C[C@@]12C[C@@H]1[C@@H](n1cnc3c(N[C@@H](C4CCC4)C4CC4)nc(I)nc31)[C@H](O)[C@@H]2O` has a Ki of over 10 µM (ADORA2A; ligand displacement, radioligand).
`CC(C)=CCNc1ncnc2c1ncn2[C@@H]1O[C@H](CO)[C@@H](O)[C@H]1O` has an EC50 of 6.4 µM (ADORA2A; G protein activation, agonist).
`COc1ccccc1CC1CCN(CC(=O)c2cc(C)[nH]c2C)C1` (stereo not drawn) has an IC50 of 13.2 µM (HTR2A; calcium signal, antagonist).
For `C=CCO[C@H]1O[C@H](CO)[C@@H](OP(=O)(O)O[C@H]2O[C@H](CO)[C@@H](O)[C@H](O)[C@@H]2O)[C@H](O)[C@@H]1O`, the Kd was 1.59 µM (CLEC4E (Homo sapiens, UniProt Q9ULY5); binding, BLI).
